Source: ChEMBL document CHEMBL1122794, “[(Arylcarbonyl)oxy]propanolamines. 1. Novel beta-blockers with ultrashort duration of action” (J Med Chem, 1984)

Columns and labels:
[1] = species on record: Canis familiaris; assay: Time taken for 80% recovery at a dose of 36 microg (3-h infusion period); type: functional, organism-based; conditions: Canis lupus familiaris
[2] = t1/2 in canine liver; type: ADME, Canis lupus familiaris; conditions: dog
[3] = species on record: Canis familiaris; assay: Percent inhibition of isoproterenol induced tachycardia at a dose of 36 microg (3-h infusion period); type: functional, Canis lupus familiaris
[4] = Selectivity determined by expression 10[pA2(atria) - pA2 (trachea)] in guinea pig; type: functional, Cavia porcellus
[5] = target: T1, Adrenergic receptor beta (Homo sapiens, UniProt P08588+P07550+P13945); assay: In Vitro inhibition of the beta adrenergic receptor in guinea pig atria; type: tissue-based, Cavia porcellus; conditions: target entry is the homologue from another species
[6] = target: T1, Adrenergic receptor beta; assay: In vitro blocking of beta adrenergic receptor in guinea pig trachea; type: tissue-based, Cavia porcellus; conditions: target entry is the homologue from another species
[7] = T1/2 in canine blood; type: ADME, […], Canis lupus familiaris; conditions: dog
Outline: (§1)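 1 mL of solution containing 50 µg of compound was added to 1 mL of dog or human whole blood, or to 1 mL of 33% (w/v) canine liver homogenate. They were assayed by HPLC on a phenyl column with 60% acetonitrile/40% 0.05 M sodium phosphate (pH 6.6) and UV detection. Half-life was read graphically from concentration versus time.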

[8] = species on record: Canis familiaris; assay: Time taken for 80% recovery at a dose of 106 microg (3-h infusion period); type: functional, organism-based; conditions: Canis lupus familiaris
[9] = Stability at pH 7.4 and 37 degree Celsius (after 18 h); type: physicochemical; conditions: buffer
Outline: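 Chemical stability was tested in pH 7.4 buffer at 37 °C. The percentage of parent compound remaining after 18 h of incubation was recorded.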

[10] = Time in which 1/2 of the initial amount disappeared in human blood.; type: ADME, organism-based; outline: as §1
[11] = Time in which 1/2 of the initial amount disappeared in canine liver(106); type: ADME, […], Canis lupus familiaris; conditions: dog; outline: as §1
[12] = Time in which 1/2 of the initial amount disappeared in canine liver (44); type: ADME, […], Canis lupus familiaris; conditions: dog; outline: as §1
[13] = species on record: Canis familiaris; assay: Percent inhibition of isoproterenol induced tachycardia at a dose of 1.3 microg (3-h infusion period); type: functional, Canis lupus familiaris
[14] = species on record: Canis familiaris; assay: Time taken for 80% recovery at a dose of 4 microg (3-h infusion period); type: functional, organism-based; conditions: Canis lupus familiaris
[15] = species on record: Canis familiaris; assay: Percent inhibition of isoproterenol induced tachycardia at a dose of 4 microg (3-h infusion period); type: functional, Canis lupus familiaris
[16] = species on record: Canis familiaris; assay: Time taken for 80% recovery at a dose of 15 microg (3-h infusion period); type: functional, organism-based; conditions: Canis lupus familiaris
[17] = species on record: Canis familiaris; assay: Percent inhibition of isoproterenol induced tachycardia at a dose of 15 microg (3-h infusion period); type: functional, Canis lupus familiaris
[18] = species on record: Canis familiaris; assay: Time taken for 80% recovery at a dose of 0.59-1.26 microg (3-h infusion period); type: functional, organism-based; conditions: Canis lupus familiaris
[19] = species on record: Canis familiaris; assay: Percent inhibition of isoproterenol induced tachycardia at a dose of 0.59-1.26 microg (3-h infusion period); type: functional, Canis lupus familiaris
[20] = species on record: Canis familiaris; assay: Percent inhibition of isoproterenol induced tachycardia at a dose of 1 microg (3-h infusion period); type: functional, Canis lupus familiaris
[21] = species on record: Canis familiaris; assay: Time taken for 80% recovery at a dose of 1 microg (3-h infusion period); type: functional, organism-based; conditions: Canis lupus familiaris
[22] = species on record: Canis familiaris; assay: Percent inhibition of isoproterenol induced tachycardia at a dose of 57/122 microg (3-h infusion period); type: functional, Canis lupus familiaris
[23] = species on record: Canis familiaris; assay: Time taken for 80% recovery at a dose of 57/122 microg (3-h infusion period); type: functional, organism-based; conditions: Canis lupus familiaris
[24] = species on record: Canis familiaris; assay: Time taken for 80% recovery at a dose of 100 microg (3-h infusion period); type: functional, organism-based; conditions: Canis lupus familiaris
[25] = species on record: Canis familiaris; assay: Percent inhibition of isoproterenol induced tachycardia at a dose of 100 microg (3-h infusion period); type: functional, Canis lupus familiaris
[26] = species on record: Canis familiaris; assay: Time taken for 80% recovery at a dose of 27 microg (3-h infusion period); type: functional, organism-based; conditions: Canis lupus familiaris
[27] = species on record: Canis familiaris; assay: Percent inhibition of isoproterenol induced tachycardia at a dose of 27 microg (3-h infusion period); type: functional, Canis lupus familiaris

SMILES	half-life [2] [min]	pA2 [5]	pA2 [6]	half-life [7] [min]	half-life [10] [min]	Selectivity [4]	further results
CC(C)NCC(O)COC(=O)c1ccccc1Cl (centres undefined)	–	–	–	28	1.7	–	remaining at 18 h [9]: 92%; half-life [12]: 12 min
CC(C)NCC(O)COc1cccc2ccccc12 (centres undefined) [PROPRANOLOL]	–	–	–	> 180	–	–	Inhibition [13]: 68%
CC(C)(C)NCC(O)COC(=O)c1ccc(O)cc1 (centres undefined)	> 180	7.4	6.5	> 180	56	9	Recovery time [14]: > 60 min; Inhibition [15]: 71%
CC(=O)NCC(C)(C)NCC(O)COC(=O)c1ccccc1F (centres undefined)	–	–	–	7.5	–	–	Recovery time [16]: 35 min; Inhibition [17]: 61%
CC(C)NCC(O)COC(=O)c1ccc(N)cc1 (centres undefined)	> 180	6.7	6.6	> 180	60	1	Recovery time [18]: > 60 min; Inhibition [19]: 80%
CC(C)(CNS(=O)(=O)c1ccccc1)NCC(O)COC(=O)c1ccccc1F.O=C(O)C(=O)O (centres undefined)	–	7	7.9	15	–	1	Inhibition [22]: 43%; Recovery time [23]: 6 min
CC(C)(C)NCC(O)COC(=O)c1ccccc1O (centres undefined)	31	7.1	8	41	–	-9	Recovery time [26]: > 60 min; Inhibition [27]: 73%

Second part, led by results:

half-life [2] [min]	pA2 [5]	pA2 [6]	half-life [7] [min]	half-life [10] [min]	SMILES	Selectivity [4]	further results
1	7.1	7	8	–	CCOC(=O)NCC(C)(C)NCC(O)COC(=O)c1ccccc1F (centres undefined)	1	Recovery time [1]: 8 min; Inhibition [3]: 49%
–	–	7.1	7	1.7	CC(C)NCC(O)COC(=O)c1ccccc1F (centres undefined)	–	Recovery time [8]: 25 min; remaining at 18 h [9]: 83%; half-life [11]: 4 min
2.5	8.1	8.4	15	–	CC(C)(CNC(N)=O)NCC(O)COC(=O)c1ccccc1F (centres undefined) [FLESTOLOL]	-2	Inhibition [20]: 49%; Recovery time [21]: 21 min
–	6.1	5.7	–	–	COc1ccc(CCNCC(O)COC(=O)c2ccccc2F)cc1OC (centres undefined)	2.5	remaining at 18 h [9]: 35%; Recovery time [24]: > 60 min; Inhibition [25]: 48%
